Laboratory results taken from ChEMBL document CHEMBL3259569 (J Med Chem, 2014).

Key:
[1] = molecular target: T1, Protein deacetylase HDAC6 (Homo sapiens, UniProt Q9UBN7); assay: Inhibition of HDAC6 (unknown origin) using RHKK(Ac) (379 to 382) p53 peptide as substrate by fluorescence assay
T1 sequence (Q9UBN7 whole entry): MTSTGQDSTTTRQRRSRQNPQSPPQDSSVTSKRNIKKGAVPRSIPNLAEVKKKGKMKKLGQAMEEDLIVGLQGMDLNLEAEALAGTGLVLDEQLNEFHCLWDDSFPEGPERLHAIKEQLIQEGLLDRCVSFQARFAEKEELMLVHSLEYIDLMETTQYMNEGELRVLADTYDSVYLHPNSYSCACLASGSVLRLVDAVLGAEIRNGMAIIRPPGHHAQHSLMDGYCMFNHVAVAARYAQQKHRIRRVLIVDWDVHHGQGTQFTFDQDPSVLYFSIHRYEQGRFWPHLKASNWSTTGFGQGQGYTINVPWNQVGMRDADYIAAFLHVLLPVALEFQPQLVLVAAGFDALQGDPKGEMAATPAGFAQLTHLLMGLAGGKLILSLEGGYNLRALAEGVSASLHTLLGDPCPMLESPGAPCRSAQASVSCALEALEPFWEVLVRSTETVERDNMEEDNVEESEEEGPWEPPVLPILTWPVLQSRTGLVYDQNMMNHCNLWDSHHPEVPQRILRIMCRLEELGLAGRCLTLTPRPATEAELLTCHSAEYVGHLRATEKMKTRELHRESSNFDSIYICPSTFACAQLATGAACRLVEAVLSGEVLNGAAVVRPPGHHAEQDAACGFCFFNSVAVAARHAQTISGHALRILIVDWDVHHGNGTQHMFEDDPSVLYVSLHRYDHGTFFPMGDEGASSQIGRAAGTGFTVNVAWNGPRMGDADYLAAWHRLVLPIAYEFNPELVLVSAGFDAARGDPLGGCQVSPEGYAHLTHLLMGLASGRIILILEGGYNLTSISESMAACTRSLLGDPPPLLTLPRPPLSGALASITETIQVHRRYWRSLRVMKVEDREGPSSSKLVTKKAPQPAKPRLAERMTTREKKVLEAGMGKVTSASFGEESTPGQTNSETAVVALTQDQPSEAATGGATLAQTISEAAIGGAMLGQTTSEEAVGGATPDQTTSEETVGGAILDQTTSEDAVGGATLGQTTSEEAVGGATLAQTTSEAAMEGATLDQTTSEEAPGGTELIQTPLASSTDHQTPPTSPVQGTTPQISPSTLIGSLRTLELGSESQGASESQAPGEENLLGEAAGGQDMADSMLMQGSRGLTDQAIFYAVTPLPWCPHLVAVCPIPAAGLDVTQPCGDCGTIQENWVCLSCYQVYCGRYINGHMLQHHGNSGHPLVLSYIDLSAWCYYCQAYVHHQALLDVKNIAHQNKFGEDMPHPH

Histone deacetylase 9 = Histone deacetylase 9 (Homo sapiens, UniProt Q9UKV0); assay: Inhibition of HDAC9 (unknown origin) by fluorescence assay
How it was run: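 Run by a contract testing lab. Compounds were dissolved in DMSO and tested in 10-dose IC50 mode, using 3-fold serial dilution starting at 10 μM. IC50 was taken from the dose series.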

Histone deacetylase 9, sequence (Q9UKV0 whole entry): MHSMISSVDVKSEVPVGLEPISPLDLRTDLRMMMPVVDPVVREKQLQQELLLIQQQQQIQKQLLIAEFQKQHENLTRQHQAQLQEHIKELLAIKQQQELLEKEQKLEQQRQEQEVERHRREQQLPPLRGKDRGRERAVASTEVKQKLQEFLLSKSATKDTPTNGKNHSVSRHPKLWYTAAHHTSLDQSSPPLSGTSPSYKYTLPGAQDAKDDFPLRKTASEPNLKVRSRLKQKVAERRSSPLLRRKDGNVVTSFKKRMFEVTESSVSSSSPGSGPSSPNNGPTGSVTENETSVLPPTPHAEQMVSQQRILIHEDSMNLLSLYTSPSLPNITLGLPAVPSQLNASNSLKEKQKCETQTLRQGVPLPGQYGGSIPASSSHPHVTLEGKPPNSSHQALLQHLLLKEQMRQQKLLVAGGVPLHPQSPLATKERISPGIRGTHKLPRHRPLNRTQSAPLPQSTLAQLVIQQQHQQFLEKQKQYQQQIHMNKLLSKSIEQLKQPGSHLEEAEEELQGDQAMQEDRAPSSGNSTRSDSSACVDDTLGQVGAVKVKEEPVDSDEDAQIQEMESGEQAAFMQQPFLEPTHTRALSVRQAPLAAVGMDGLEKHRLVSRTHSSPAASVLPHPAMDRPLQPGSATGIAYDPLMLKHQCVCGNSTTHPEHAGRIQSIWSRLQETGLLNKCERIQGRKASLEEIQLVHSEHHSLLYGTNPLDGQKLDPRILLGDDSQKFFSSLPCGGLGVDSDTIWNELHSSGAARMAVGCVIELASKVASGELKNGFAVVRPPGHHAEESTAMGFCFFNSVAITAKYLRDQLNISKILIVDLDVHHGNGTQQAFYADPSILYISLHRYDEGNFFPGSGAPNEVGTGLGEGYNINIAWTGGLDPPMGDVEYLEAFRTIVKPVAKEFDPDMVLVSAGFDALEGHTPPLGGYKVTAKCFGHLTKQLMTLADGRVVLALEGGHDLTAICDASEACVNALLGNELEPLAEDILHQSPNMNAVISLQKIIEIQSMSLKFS

`O=C(/C=C/c1cccc(S(=O)(=O)n2ccc3cccnc32)c1)NO` was tested, and the IC50 [1] was 5.2 nM and the IC50 (Histone deacetylase 9) was 5340 nM.
